# Data as given in ChEMBL document CHEMBL1153546, “Pharmacokinetics of telbivudine in subjects with various degrees of renal impairment” (Antimicrob Agents Chemother, 2007).
# Experiments:
# [1] = AUC (0 to infinity) in patient with end-stage renal disease at 200 mg, po administered as two single doses 2 hrs before dialysis separated by 1 week washout period; assay type: ADME, organism-based; set-up: dose 200 mg, route oral, time infinity; settings: human, plasma
# Method in brief: (§1)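 Single oral telbivudine dose. Heparinized blood was drawn predose and up to 48 h postdose, with extra paired dialyzer samples for predialysis dosing. Plasma was stored at –20°C and assayed by validated HPLC-MS/MS (LLOQ 10 ng/ml, range 10–5,000 ng/ml). Noncompartmental analysis: AUC0-t by linear trapezoidal rule to last measurable concentration; AUC0-∞ = AUC0-t + Ct/kel.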
# [2] = Renal clearance in patient with moderate renal impairment at 400 mg, po administered as single dose; assay type: ADME, organism-based, Kidney; settings: human, in vivo, read-out: CL_renal (converted)
# Method in brief: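 Renal clearance = Au0-t/AUC0-t, where Au0-t is the cumulative unchanged drug in urine collected over 0–48 h. Plasma and urine were assayed by validated HPLC-MS/MS after a single oral dose.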
# [3] = Tmax in human with normal renal function at 600 mg, po administered as single dose; assay type: ADME, organism-based; settings: in vivo
# Method in brief: (§2)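 Single oral dose. Plasma was frozen at –20°C. Assay by validated HPLC-MS/MS (LLOQ 10 ng/ml, calibration 10–5,000 ng/ml, m/z 243.0→127.1). Tmax was read directly from the concentration-time data, with noncompartmental analysis.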
# [4] = Cmax in patient with end-stage renal disease at 200 mg, po administered as two single doses within 2 hrs of after completion of dialysis separated by 1 week washout period; assay type: ADME, organism-based; set-up: dose 200 mg, route oral; settings: human, in vivo
# Method in brief: (§3)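 Plasma telbivudine after one oral dose, sampled predose through 48 h and quantified by validated LC-MS/MS (LLOQ 10 ng/ml, transition 243.0→127.1 m/z). Cmax was read directly from the observed concentration-time data.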
# [5] = Renal clearance in patient with severe renal impairment at 200 mg, po administered as single dose; assay type: ADME, organism-based, Kidney; settings: human, in vivo, read-out: CL_renal (converted)
# Method in brief: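 Single oral dose. Urine was collected at –2–0 h and over 0–4, 4–8, 8–12, 12–24 and 24–48 h; plasma was sampled over 48 h. Both matrices were assayed by HPLC-MS/MS (urine LLOQ 30 ng/ml, plasma LLOQ 10 ng/ml). Renal clearance = cumulative urinary unchanged drug (Au0-t) / AUC0-t, with AUC by the linear trapezoidal rule.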
# [6] = Initial decline half life in human with normal renal function at 600 mg, po administered as single dose; assay type: ADME, organism-based; settings: in vivo, read-out: alphat1/2 (converted)
# Method in brief: (§4)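 Half-lives came from noncompartmental analysis of plasma LC-MS/MS concentrations over 48 h after a single oral dose. Terminal and initial-decline t1/2 were calculated as 0.693/k, with each rate constant derived by stripping and linear regression.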
# [7] = Cmax in patient with mild renal impairment at 600 mg, po administered as single dose; assay type: ADME, organism-based; set-up: dose 600 mg, route oral; settings: human, in vivo; method in brief: as §3
# [8] = AUC (0 to infinity) in patient with end-stage renal disease at 200 mg, po administered as two single doses within 2 hrs of after completion of dialysis separated by 1 week washout period; assay type: ADME, organism-based; set-up: dose 200 mg, time infinity, route oral; settings: human, plasma; method in brief: as §1
# [9] = Tmax in patient with mild renal impairment at 600 mg, po administered as single dose; assay type: ADME, organism-based; settings: human, in vivo; method in brief: as §2
# [10] = Tmax in patient with end-stage renal disease at 200 mg, po administered as two single doses within 2 hrs of after completion of dialysis separated by 1 week washout period; assay type: ADME, organism-based; settings: human, in vivo; method in brief: as §2
# [11] = Plasma clearance in patient with end-stage renal disease at 200 mg, po administered as two single doses within 2 hrs of after completion of dialysis separated by 1 week washout period; assay type: ADME, organism-based; settings: human
# Method in brief: (§5)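 Apparent total oral plasma clearance (CL/F) = dose/AUC0-∞. AUC was obtained noncompartmentally from plasma LC-MS/MS concentrations sampled up to 48 h after a single oral dose.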
# [12] = Mean cumulative urine excretion level in patient with mild renal impairment at 600 mg, po administered as single dose; assay type: ADME, organism-based; settings: human, read-out: Activity
# Method in brief: (§6)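 Urine collected at –2 to 0 h predose and at 0–4, 4–8, 8–12, 12–24 and 24–48 h after a single oral dose. Unchanged telbivudine measured by validated HPLC-MS/MS (LLOQ 30 ng/ml, calibration 30–5,000 ng/ml), and amounts were summed cumulatively.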
# [13] = Tmax in patient with severe renal impairment at 200 mg, po administered as single dose; assay type: ADME, organism-based; settings: human, in vivo; method in brief: as §2
# [14] = AUC (0 to t) in human with normal renal function at 600 mg, po administered as single dose; assay type: ADME, organism-based; settings: plasma; method in brief: as §1
# [15] = Initial decline half life in patient with end-stage renal disease at 200 mg, po administered as two single doses within 2 hrs of after completion of dialysis separated by 1 week washout period; assay type: ADME, organism-based; settings: human, in vivo, read-out: alphat1/2 (converted); method in brief: as §4
# [16] = Plasma clearance in patient with mild renal impairment at 600 mg, po administered as single dose; assay type: ADME, organism-based; settings: human; method in brief: as §5
# HepG2 = test: Cmax for Telbivudine triphosphate in HepG2 cells after 10 uM Telbivudine treatment; assay type: ADME, cell-based; settings: human, hepg2, 10 µM; read-out: Cmax_triphosphate
# [17] = Initial decline half life in patient with severe renal impairment at 200 mg, po administered as single dose; assay type: ADME, organism-based; settings: human, in vivo, read-out: alphat1/2 (converted); method in brief: as §4
# [18] = AUC (0 to t) in patient with mild renal impairment at 600 mg, po administered as single dose; assay type: ADME, organism-based; settings: human, plasma; method in brief: as §1
# [19] = Elimination half life in patient with severe renal impairment at 200 mg, po administered as single dose; assay type: ADME, organism-based; settings: human, in vivo, read-out: beta t1/2 (converted); method in brief: as §4
# Homo sapiens [20] = test: Dialytic clearance in patient with end-stage renal disease at 200 mg, po administered as single dose 2 hrs before dialysis; assay type: ADME, organism-based; settings: in vivo
# Method in brief: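 Dose given 2 h before a 3.5–4 h hemodialysis session. Paired pre- and postdialyzer plasma samples were taken at start, mid and end of dialysis. CLHD = [(QA×CA) – (QV×CV)]/CA, where QA and QV are dialyzer inflow and outflow blood rates and CA and CV are the paired concentrations.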
# [21] = AUC (0 to t) in patient with moderate renal impairment at 400 mg, po administered as single dose; assay type: ADME, organism-based; settings: human, plasma; method in brief: as §1
# [22] = Cmax in patient with end-stage renal disease at 200 mg, po administered as two single doses 2 hrs before dialysis separated by 1 week washout period; assay type: ADME, organism-based; set-up: dose 200 mg, route oral; settings: human, in vivo; method in brief: as §3
# [23] = Tmax in patient with end-stage renal disease at 200 mg, po administered as two single doses 2 hrs before dialysis separated by 1 week washout period; assay type: ADME, organism-based; settings: human, in vivo
# Method in brief: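 ESRD subjects dosed orally before dialysis, with a 3.5–4 h hemodialysis session starting 2 h post-dose. Blood was drawn predose and at 0.5, 0.75, 1, 2, 3.75–4, 5.5–6, 8, 12, 16, 20, 24, 28, 32, 36 and 48 h. Paired pre/postdialyzer samples were taken at the dialysis time points. Plasma telbivudine by HPLC-MS/MS. Tmax taken directly from the observed data.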
# [24] = AUC (0 to infinity) in patient with moderate renal impairment at 400 mg, po administered as single dose; assay type: ADME, organism-based; set-up: dose 400 mg, time infinity, route oral; settings: human, plasma; method in brief: as §1
# [25] = Elimination half life in patient with end-stage renal disease at 200 mg, po administered as two single doses within 2 hrs of after completion of dialysis separated by 1 week washout period; assay type: ADME, organism-based; settings: human, in vivo, read-out: beta t1/2 (converted); method in brief: as §4
# Homo sapiens [26] = test: AUC (0 to infinity) in human with normal renal function at 600 mg, po administered as single dose; assay type: ADME, organism-based, Plasma; set-up: dose 600 mg, route oral, time infinity; settings: in vivo; method in brief: as §1
# [27] = Mean cumulative urine excretion level in patient with moderate renal impairment at 400 mg, po administered as single dose; assay type: ADME, organism-based; settings: human, read-out: Activity; method in brief: as §6
structure (smiles),measurement,setting,value
Cc1cn([C@@H]2C[C@@H](O)[C@H](CO)O2)c(=O)[nH]c1=O [TELBIVUDINE],AUC(0-inf),[1],43400 ng·h/mL
same,CL renal,[2],43.3 mL/min
same,Tmax,[3],4 h
same,Cmax,[4],2100 ng/mL
same,CL renal,[5],11.7 mL/min
same,half-life,[6],2.32 h
same,Cmax,[7],3200 ng/mL
same,AUC(0-inf),[8],67400 ng·h/mL
same,Tmax,[9],4 h
same,Tmax,[10],3.5 h
same,CL/F,[11],60 mL/min
same,dose excreted,[12],23.6%
same,Tmax,[13],4 h
same,AUC(0-t),[14],26500 ng·h/mL
same,half-life,[15],4.87 h
same,CL/F,[16],345 mL/min
same,Cmax,HepG2,30 µM
same,half-life,[17],4.5 h
same,AUC(0-t),[18],29200 ng·h/mL
same,half-life,[19],32.9 h
same,CL,Homo sapiens [20],13.3 L/h
same,AUC(0-t),[21],30100 ng·h/mL
same,Cmax,[22],1200 ng/mL
same,Tmax,[23],8 h
same,AUC(0-inf),[24],36000 ng·h/mL
same,half-life,[25],37.9 h
same,AUC,Homo sapiens [26],28500 ng·h/mL
same,dose excreted,[27],19.8%
